# According to ChEMBL document CHEMBL5715938, “The protein kinase Cbeta-selective inhibitor, Enzastaurin (LY317615.HCl), suppresses signaling through the AKT pathway, induces apoptosis, and suppresses growth of human colon cancer and glioblastoma xenografts” (Cancer Res, 2005):
# The source made the active and inactive calls. The rule behind the calls is not given here.
# Key:
# [1] = tested on: TK-10; test: Antiproliferative activity against human TK-10 cells assessed as reduction in cell growth upto 10 uM measured after 6 days by propidium iodide staining based analysis; format: functional; conditions: time 6.0 day
# Procedure, shortened: (§1)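 ATCC-sourced lines grown without antibiotics; 1,000 cells/well in 1% FBS medium, refed ±drug on days 1 and 4 over a 6-day course. On day 7, propidium iodide (10 μg/mL in D-PBS) read after 30 min for nonviable cells, plate frozen at -80°C 2 h, thawed and reread; proliferative index = postfreeze minus prefreeze signal.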
# [2] = tested on: DU-145; test: Antiproliferative activity against human DU-145 cells assessed as reduction in cell growth upto 10 uM measured after 6 days by propidium iodide staining based analysis; format: functional; conditions: time 6.0 day; procedure, shortened: as §1
# [3] = target: Inhibitor of nuclear factor kappa-B kinase subunit beta (Homo sapiens) (UniProt O14920); test: Inhibition of IKKbeta (unknown origin) at 1 micromol/L relative to control; conditions: dose 1.0 µmol/L
# Procedure, shortened: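 Upstate Kinase Profiler panel at 1 μmol/L drug, run per provider; data expressed as percent of kinase activity without drug.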
# [4] = target: Mitogen-activated protein kinase 14 (Homo sapiens) (UniProt Q16539); test: Inhibition of SAPK2alpha (unknown origin) at 1 micromol/L relative to control; conditions: dose 1.0 µmol/L
# Procedure, shortened: (§2)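 Commercial kinase profiler panel run to the provider's protocol, with the compound tested at 1 µmol/L. Activity is expressed as percent of kinase activity without compound.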
# [5] = Plasma concentration in athymic nude mouse xenografted with human HCT-116 cells at 75 mg/kg, po administered twice daily measured after 1 hr by LC-MS analysis; format: ADME, organism-based
# Procedure, shortened: (§3)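 Female athymic nude mice, 6–8 weeks old, received 5 million HCT116 cells s.c. in the flank in 1:1 serum-free medium and matrigel (n = 9 per group). Dosing began at a group mean tumor volume of 100 mm³: 75 mg/kg twice daily by gavage, suspended in 10% acacia in water. Plasma was taken on days 1 and 21 at 0.5–12 h post-dose and measured by LC-MS/MS.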
# [6] = tested on: HCT-116; test: Antitumor activity against human HCT-116 cells xenografted in athymic nude mouse assessed as reduction in GSK3beta phosphorylation at serine 9 residue at 75 mg/kg, po administered twice daily measured after 2 hrs by ELISA method relative to control; format: functional; parameters: scale not given: the % may be the effect or the level left
# Procedure, shortened: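 HCT116-bearing nude mice, 75 mg/kg by gavage; tumors and PBMCs harvested 0.5, 2, 4, 8 h post-dose, n = 5 per time point. PBMCs from five mice pooled via CPT tube. Lysates assayed by pGSK3β Ser9 immunometric ELISA (tumor 400–600 μg, PBMC 50–100 μg protein/well); percent of vehicle control, Dunnett/ANOVA.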
# [7] = target: Protein kinase C zeta type (Homo sapiens) (UniProt Q05513); test: Inhibition of PKCzeta (unknown origin) at 1 micromol/L relative to control; conditions: dose 1.0 µmol/L; procedure, shortened: as §2
# [8] = target: Platelet-derived growth factor receptor alpha (Homo sapiens) (UniProt P16234); test: Inhibition of PDGFRalpha (unknown origin) at 1 micromol/L relative to control; conditions: dose 1.0 µmol/L; procedure, shortened: as §2
# [9] = target: Serine/threonine-protein kinase AKT (Homo sapiens) (UniProt P31751+Q9Y243+P31749); test: Inhibition of AKT phosphorylation at Thr308 residue in human HCT-116 cells at 1 micromol/L upto 4 hrs by Western blotting analysis; format: cell-based; conditions: dose 1.0 µmol/L
# Procedure, shortened: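 Cultured tumor cells treated with 1 μmol/L drug; lysates in cell extraction buffer with protease inhibitors, western blotted with phospho-specific antibodies (pGSK3β Ser9, pAKT Thr308, phospho-ERK) alongside total GSK3β/AKT.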
# [10] = target: Protein kinase C epsilon type (Homo sapiens, UniProt Q02156); test: Inhibition of recombinant human PKCepsilon using myelin basic protein as substrate incubated for 60 mins in presence of […] and ATP by microbeta scintillation counter analysis
# Procedure, shortened: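 Recombinant human PKCε at 719 pmol/L. Myelin basic protein substrate at 0.25 mg/mL. 30 µmol/L ATP plus 32P-ATP. Started with enzyme, 60 min at room temperature, H3PO4 quench. Phosphocellulose filter capture, scintillation counting. 10-point series 1–2,000 nmol/L. IC50 from three-variable logistic fit.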
# [11] = tested on: HCT-116; test: Induction of apoptosis in human HCT-116 cells assessed as increase in apoptotic cells incubated for 72 hrs by TUNEL staining based analysis (reference value: 2%); format: functional; conditions: dose 4 µmol/L, at 4 µM
# [12] = tested on: HCT-116; test: Antitumor activity against human HCT-116 cells xenografted in athymic nude mouse assessed as reduction in tumor growth at 75 mg/kg, po administered twice daily measured after 21 days; format: functional, organism-based; conditions: time 21.0 day
# Procedure, shortened: (§4)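 Female athymic nude mice, 6–8 weeks, 5 million cells s.c. flank in 1:1 serum-free medium/matrigel; at group mean 100 mm³, 75 mg/kg by gavage twice daily in 10% acacia for 21 days, n = 9/group, vehicle controls; caliper volume A²×B×0.536; two-way repeated measures analysis.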
# [13] = tested on: Malme-3M; test: Antiproliferative activity against human Malme-3M cells assessed as reduction in cell growth upto 10 uM measured after 6 days by propidium iodide staining based analysis; format: functional; conditions: time 6.0 day; procedure, shortened: as §1
# [14] = Plasma concentration in athymic nude mouse xenografted with human HCT-116 cells at 75 mg/kg, po administered twice daily measured after 2 hrs by LC-MS analysis; format: ADME, organism-based; procedure, shortened: as §3
# [15] = tested on: U-87 MG; test: Antitumor activity against human U-87 MG cells xenografted in athymic nude mouse assessed as reduction in tumor growth at 75 mg/kg, po administered twice daily measured after 21 days; format: functional, organism-based; conditions: U-87MG ATCC, time 21.0 day; procedure, shortened: as §4
# [16] = tested on: T47D; test: Antiproliferative activity against human T47D cells assessed as reduction in cell growth upto 10 uM measured after 6 days by propidium iodide staining based analysis; format: functional; conditions: time 6.0 day; procedure, shortened: as §1
# [17] = target: Serine/threonine-protein kinase N2 (Homo sapiens) (UniProt Q16513); test: Inhibition of PRK2 (unknown origin) at 1 micromol/L relative to control; conditions: dose 1.0 µmol/L; procedure, shortened: as §2
# [18] = target: Mitogen-activated protein kinase 12 (Homo sapiens) (UniProt P53778); test: Inhibition of SAPK3 (unknown origin) at 1 micromol/L relative to control; conditions: dose 1.0 µmol/L; procedure, shortened: as §2
# [19] = tested on: ACHN; test: Antiproliferative activity against human ACHN cells assessed as reduction in cell growth upto 10 uM measured after 6 days by propidium iodide staining based analysis; format: functional; conditions: time 6.0 day; procedure, shortened: as §1
# [20] = tested on: HCT-116; test: Antitumor activity against human HCT-116 cells xenografted in athymic nude mouse assessed as reduction in GSK3beta phosphorylation at serine 9 residue at 75 mg/kg, po administered twice daily by Western blotting analysis; format: functional, organism-based; conditions: time <= 8.0 hrs, TDE = time-dependent effect
# [21] = tested on: U-87 MG; test: Antiproliferative activity against human U-87 MG cells assessed as reduction in cell growth upto 10 uM measured after 6 days by propidium iodide staining based analysis; format: functional; conditions: U-87MG ATCC, time 6.0 day; procedure, shortened: as §1
# [22] = target: Glycogen synthase kinase-3 beta (Homo sapiens) (UniProt P49841); conditions: U-87 MG, dose 1.0 µmol/L, time <= 4.0 hrs
# [23] = tested on: HCT-116; test: Antiproliferative activity against human HCT-116 cells assessed as reduction in cell growth upto 10 uM measured after 6 days by propidium iodide staining based analysis; format: functional; conditions: time 6.0 day; procedure, shortened: as §1
# [24] = tested on: HCT-116; test: Induction of apoptosis in human HCT-116 cells assessed as increase in apoptotic cells in sub-G0-G1 fraction at 0.3 to 4 micromol/L incubated for 72 hrs by TUNEL staining based analysis; format: functional, cell-based; conditions: dose 0.3-4 µmol/L
# [25] = target: Proto-oncogene tyrosine-protein kinase Src (Homo sapiens) (UniProt P12931); test: Inhibition of c-SRC (unknown origin) at 1 micromol/L relative to control; conditions: dose 1.0 µmol/L; procedure, shortened: as §2
# Proto-oncogene tyrosine-protein kinase Src (Homo sapiens), sequence (P12931 2-536 limits assumed): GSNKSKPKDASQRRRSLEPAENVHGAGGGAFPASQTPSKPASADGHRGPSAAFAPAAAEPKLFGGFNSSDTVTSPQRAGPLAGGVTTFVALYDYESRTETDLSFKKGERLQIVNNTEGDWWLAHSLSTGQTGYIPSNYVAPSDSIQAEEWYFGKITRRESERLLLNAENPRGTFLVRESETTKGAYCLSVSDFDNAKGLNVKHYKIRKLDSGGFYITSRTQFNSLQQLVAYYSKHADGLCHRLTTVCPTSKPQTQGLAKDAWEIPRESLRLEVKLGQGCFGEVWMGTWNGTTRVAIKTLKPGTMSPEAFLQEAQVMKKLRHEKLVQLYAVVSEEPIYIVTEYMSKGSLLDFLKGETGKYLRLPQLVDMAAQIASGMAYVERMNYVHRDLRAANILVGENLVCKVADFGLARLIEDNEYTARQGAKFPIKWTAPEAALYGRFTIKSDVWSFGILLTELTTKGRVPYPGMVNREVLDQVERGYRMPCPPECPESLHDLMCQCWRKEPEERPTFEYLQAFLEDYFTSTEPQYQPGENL
# Serine/threonine-protein kinase AKT (Homo sapiens), sequence (P31749 whole entry, looked up): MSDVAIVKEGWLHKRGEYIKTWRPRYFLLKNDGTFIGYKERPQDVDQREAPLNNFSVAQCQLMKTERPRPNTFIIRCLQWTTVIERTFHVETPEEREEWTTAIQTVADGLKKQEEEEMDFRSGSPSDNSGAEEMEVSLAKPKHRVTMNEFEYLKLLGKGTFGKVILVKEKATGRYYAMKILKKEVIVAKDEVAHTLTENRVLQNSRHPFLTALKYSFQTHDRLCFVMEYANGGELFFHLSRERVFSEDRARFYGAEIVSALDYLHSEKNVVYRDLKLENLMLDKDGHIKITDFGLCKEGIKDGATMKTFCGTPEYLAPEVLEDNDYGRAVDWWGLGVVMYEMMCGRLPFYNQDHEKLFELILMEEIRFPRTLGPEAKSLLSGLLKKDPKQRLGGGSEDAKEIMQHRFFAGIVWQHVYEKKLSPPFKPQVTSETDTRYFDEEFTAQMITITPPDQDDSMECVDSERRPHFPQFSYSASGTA
# Serine/threonine-protein kinase AKT (Homo sapiens), sequence (P31751 whole entry, looked up): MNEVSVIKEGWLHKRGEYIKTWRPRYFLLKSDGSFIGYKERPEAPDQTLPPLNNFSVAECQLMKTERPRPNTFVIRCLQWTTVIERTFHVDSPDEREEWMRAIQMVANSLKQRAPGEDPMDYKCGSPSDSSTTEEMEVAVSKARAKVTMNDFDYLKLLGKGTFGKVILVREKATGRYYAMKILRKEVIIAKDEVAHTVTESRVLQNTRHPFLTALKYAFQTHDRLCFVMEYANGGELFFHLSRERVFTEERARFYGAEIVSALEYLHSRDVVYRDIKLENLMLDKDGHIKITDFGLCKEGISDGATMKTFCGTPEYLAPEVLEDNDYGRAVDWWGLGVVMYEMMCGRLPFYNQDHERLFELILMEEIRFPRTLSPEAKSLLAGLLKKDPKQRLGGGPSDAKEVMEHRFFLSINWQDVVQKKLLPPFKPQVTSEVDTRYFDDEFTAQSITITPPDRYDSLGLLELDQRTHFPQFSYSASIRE
# Serine/threonine-protein kinase AKT (Homo sapiens), sequence (Q9Y243 whole entry, looked up): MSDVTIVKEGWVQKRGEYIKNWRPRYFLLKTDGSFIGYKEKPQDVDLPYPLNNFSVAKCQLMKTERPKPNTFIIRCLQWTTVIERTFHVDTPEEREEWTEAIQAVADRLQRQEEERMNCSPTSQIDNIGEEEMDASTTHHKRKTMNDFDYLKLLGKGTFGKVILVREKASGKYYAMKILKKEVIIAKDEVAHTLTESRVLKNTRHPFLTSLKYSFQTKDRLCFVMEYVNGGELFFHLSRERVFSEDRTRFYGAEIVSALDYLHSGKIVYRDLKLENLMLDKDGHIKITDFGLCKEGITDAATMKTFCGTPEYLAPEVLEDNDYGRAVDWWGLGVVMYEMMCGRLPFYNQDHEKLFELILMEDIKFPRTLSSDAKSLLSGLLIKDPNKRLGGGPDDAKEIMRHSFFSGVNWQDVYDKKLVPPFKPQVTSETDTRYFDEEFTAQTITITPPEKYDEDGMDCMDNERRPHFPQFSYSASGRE
# Protein kinase C zeta type (Homo sapiens), sequence (Q05513 whole entry): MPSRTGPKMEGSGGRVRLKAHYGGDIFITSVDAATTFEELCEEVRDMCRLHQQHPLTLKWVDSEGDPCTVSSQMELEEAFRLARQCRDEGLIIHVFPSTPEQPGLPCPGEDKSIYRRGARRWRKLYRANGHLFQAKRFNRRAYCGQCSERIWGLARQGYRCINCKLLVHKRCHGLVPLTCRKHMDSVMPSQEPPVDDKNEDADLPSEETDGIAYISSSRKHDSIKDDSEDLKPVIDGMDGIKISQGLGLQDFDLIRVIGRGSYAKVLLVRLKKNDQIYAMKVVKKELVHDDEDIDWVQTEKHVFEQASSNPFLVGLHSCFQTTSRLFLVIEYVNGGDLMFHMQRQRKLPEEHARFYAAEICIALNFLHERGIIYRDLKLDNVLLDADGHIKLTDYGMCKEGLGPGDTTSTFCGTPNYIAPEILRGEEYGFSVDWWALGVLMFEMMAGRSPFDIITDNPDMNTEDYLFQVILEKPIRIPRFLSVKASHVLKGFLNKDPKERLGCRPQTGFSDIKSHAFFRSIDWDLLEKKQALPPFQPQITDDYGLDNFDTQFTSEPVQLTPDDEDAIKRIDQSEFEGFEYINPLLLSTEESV
# Inhibitor of nuclear factor kappa-B kinase subunit beta (Homo sapiens), sequence (O14920 whole entry): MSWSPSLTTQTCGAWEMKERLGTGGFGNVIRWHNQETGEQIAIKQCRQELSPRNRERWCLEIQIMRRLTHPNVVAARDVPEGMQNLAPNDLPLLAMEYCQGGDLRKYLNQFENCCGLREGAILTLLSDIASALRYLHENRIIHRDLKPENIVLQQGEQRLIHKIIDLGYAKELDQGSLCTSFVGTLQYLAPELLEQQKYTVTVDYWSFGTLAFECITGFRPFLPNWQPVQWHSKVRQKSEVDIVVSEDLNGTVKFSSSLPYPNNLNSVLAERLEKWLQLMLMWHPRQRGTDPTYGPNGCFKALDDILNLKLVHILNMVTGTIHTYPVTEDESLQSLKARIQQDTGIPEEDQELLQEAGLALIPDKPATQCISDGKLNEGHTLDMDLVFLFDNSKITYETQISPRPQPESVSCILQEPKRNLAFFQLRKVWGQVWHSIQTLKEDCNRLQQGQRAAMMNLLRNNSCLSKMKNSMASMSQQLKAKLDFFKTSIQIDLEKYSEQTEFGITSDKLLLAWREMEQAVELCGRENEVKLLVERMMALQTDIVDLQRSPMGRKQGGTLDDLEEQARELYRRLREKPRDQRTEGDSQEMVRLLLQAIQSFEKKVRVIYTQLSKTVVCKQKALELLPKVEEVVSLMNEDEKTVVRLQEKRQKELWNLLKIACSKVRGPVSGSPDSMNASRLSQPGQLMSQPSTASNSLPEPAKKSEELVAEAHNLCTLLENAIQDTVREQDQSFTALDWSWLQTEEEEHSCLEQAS
# Protein kinase C epsilon type, sequence (Q02156 whole entry): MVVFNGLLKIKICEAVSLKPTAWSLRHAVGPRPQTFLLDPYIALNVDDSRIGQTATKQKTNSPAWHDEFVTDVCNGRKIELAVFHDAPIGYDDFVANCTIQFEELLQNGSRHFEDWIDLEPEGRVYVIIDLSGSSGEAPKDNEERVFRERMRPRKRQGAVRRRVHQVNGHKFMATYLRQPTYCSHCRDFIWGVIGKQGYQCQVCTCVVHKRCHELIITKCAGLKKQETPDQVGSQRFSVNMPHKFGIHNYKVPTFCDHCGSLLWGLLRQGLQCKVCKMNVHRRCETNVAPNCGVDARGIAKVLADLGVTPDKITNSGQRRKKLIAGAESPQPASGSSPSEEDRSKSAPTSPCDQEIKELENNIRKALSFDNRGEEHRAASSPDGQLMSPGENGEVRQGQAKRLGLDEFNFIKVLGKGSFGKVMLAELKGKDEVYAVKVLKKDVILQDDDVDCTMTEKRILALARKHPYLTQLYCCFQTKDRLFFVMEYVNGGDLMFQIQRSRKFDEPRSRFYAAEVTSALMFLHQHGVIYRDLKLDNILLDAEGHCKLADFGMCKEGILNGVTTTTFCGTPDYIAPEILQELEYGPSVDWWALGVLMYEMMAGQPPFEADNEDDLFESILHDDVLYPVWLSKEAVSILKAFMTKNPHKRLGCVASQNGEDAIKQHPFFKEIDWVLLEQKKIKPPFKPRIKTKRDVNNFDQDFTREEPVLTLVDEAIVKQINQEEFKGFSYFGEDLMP
# Glycogen synthase kinase-3 beta (Homo sapiens), sequence (P49841 whole entry, looked up): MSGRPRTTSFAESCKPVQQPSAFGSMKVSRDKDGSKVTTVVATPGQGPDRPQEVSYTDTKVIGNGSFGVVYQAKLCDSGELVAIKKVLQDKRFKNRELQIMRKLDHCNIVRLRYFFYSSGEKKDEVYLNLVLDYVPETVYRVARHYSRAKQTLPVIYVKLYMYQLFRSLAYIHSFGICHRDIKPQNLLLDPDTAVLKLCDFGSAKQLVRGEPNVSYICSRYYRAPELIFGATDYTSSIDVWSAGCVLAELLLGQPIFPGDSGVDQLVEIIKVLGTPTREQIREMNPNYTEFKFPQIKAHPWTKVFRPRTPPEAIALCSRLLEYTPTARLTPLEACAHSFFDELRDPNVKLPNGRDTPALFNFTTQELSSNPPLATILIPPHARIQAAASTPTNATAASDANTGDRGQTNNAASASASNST
# Mitogen-activated protein kinase 12 (Homo sapiens), sequence (P53778 whole entry): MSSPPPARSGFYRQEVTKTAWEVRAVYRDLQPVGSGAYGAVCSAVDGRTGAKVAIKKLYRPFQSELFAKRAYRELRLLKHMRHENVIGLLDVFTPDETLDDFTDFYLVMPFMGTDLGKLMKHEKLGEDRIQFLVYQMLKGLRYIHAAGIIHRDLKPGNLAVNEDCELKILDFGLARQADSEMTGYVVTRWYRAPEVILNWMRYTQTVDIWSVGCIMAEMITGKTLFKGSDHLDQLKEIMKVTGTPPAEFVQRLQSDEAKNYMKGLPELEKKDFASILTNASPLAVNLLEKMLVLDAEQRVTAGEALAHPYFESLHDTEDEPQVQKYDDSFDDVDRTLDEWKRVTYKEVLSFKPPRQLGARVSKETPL
smiles,measurement,setting,value
Cl.Cn1cc(C2=C(c3cn(C4CCN(Cc5ccccn5)CC4)c4ccccc34)C(=O)NC2=O)c2ccccc21 [ENZASTAURIN HYDROCHLORIDE],Activity,[1],inactive
same,Activity,[2],inactive
same,% control activity,[3],116%
same,% control activity,[4],101%
same,concentration at 1 h,[5],3000 nM
same,Activity,[6],80%
same,% control activity,[7],47%
same,% control activity,[8],86%
same,inhibition,[9],Active
same,IC50,[10],0.11 µM
same,Activity,[11],>50%
same,Activity,[12],Active
same,Activity,[13],inactive
same,concentration at 2 h,[14],2000 nM
same,Activity,[15],Active
same,Activity,[16],inactive
same,% control activity,[17],88%
same,% control activity,[18],88%
same,Activity,[19],inactive
same,Activity,[20],Tde
same,Activity,[21],Active
same,inhibition,[22],Active
same,Activity,[23],Active
same,Activity,[24],Active
same,% control activity,[25],101%
